Source: ChEMBL document CHEMBL4007382 (Eur J Med Chem, 2017)

Experiments:
[1] = biological target: Acetylcholinesterase (Electrophorus electricus, UniProt O42275); assay: Inhibition of electric eel AChE using S-acetylthiocholine iodide as substrate preincubated for 60 mins followed by substrate addition measured after 5 mins by Ellman's method
[2] = biological target: Acetylcholinesterase (Homo sapiens, UniProt P22303); assay: Inhibition of human erythrocytes AChE using S-acetylthiocholine iodide as substrate preincubated for 60 mins followed by substrate addition measured after 5 mins by Ellman's method
Sequence of Acetylcholinesterase (Homo sapiens, UniProt P22303) (P22303 whole entry): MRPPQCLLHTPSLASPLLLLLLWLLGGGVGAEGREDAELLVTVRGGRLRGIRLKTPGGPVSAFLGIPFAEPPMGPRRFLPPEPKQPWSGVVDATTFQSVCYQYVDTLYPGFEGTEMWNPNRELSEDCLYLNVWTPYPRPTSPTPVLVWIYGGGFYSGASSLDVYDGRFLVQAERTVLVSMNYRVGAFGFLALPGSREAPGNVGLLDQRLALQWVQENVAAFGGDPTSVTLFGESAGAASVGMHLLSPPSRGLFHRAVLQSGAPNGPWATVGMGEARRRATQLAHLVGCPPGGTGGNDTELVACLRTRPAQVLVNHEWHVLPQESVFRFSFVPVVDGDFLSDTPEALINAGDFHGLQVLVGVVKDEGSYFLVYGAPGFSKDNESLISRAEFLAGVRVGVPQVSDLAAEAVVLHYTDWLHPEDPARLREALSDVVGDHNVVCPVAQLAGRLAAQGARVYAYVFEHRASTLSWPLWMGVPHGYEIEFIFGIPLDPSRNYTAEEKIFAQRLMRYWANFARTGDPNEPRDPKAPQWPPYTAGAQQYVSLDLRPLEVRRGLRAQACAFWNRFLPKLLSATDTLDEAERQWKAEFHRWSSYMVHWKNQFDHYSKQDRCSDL

[3] = biological target: Cholinesterase (Equus caballus, UniProt P81908); assay: Irreversible inhibition of equine serum BuChE assessed as second order carbamylation rate constant using S-butyrylthiocholine iodide as substrate preincubated up to 45 mins followed by substrate addition measured after 5 mins
Sequence of Cholinesterase (Equus caballus, UniProt P81908) (P81908 whole entry): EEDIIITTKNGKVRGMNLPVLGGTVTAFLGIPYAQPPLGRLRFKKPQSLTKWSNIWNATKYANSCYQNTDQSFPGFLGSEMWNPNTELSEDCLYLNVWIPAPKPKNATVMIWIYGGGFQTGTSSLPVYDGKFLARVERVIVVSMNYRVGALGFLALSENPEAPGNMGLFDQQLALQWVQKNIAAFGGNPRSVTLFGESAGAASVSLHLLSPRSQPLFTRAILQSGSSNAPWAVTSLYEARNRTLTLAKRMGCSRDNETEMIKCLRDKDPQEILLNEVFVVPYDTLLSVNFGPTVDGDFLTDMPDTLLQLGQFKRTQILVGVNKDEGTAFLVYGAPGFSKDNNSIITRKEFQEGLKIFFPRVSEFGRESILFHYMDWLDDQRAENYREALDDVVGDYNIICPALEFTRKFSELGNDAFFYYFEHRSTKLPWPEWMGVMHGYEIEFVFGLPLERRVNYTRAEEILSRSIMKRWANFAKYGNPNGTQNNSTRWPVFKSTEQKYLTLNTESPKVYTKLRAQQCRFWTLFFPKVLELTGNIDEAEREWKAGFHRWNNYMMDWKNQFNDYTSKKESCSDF
Method in brief: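 Equine BChE, pH 8, 37°C, was preincubated for 1, 2, 4, 8, 15, 30 and 45 min with inhibitor at 1×10^-7 to 5×10^-6 M (seven levels). Residual activity was read by Ellman with BTCh and normalised to a water control at each time. kobs came from a one-phase exponential decay fit; k_I1 came from the linear kobs versus concentration relation.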

[4] = biological target: Cholinesterase (Homo sapiens, UniProt P06276); assay: Irreversible inhibition of human plasma BuChE assessed as second order carbamylation rate constant using S-butyrylthiocholine iodide as substrate preincubated up to 45 mins followed by substrate addition measured after 5 mins
Sequence of Cholinesterase (Homo sapiens, UniProt P06276) (P06276 whole entry): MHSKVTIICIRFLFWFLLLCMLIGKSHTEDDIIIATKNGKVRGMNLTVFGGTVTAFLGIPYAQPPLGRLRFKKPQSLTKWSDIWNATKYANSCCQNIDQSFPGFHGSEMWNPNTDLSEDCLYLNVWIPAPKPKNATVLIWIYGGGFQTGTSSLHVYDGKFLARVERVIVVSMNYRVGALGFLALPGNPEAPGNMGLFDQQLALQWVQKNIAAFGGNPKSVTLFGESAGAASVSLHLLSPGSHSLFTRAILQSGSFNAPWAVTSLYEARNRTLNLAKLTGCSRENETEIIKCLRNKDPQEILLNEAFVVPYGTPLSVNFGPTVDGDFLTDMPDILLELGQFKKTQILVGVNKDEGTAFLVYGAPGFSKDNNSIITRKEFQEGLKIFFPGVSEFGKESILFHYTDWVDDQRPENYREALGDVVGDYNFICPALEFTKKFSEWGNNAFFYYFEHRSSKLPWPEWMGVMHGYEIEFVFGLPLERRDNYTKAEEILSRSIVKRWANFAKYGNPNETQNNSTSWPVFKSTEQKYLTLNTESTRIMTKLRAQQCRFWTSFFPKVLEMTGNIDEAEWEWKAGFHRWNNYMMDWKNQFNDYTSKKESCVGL
Method in brief: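 Diluted human plasma BChE was preincubated for 1–45 min with inhibitor at 5×10^-9, 1×10^-8, 2.5×10^-8 and 5×10^-8 M. Residual Ellman activity with BTCh at pH 8 was normalised to a water control. kobs came from a one-phase exponential fit; k_I1 came from the slope of kobs versus concentration.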

[5] = system: Mus musculus; assay: Cardiotoxicity in Kunming mouse assessed as change in heart rate at 20 mg/kg, ip measured after 1 mins by electrocardiogram (reference value: -4.04 +/- 7.52); type: toxicity, organism-based; details: in vivo
[6] = system: Mus musculus; assay: Cardiotoxicity in Kunming mouse assessed as change in heart rate at 20 mg/kg, ip measured after 2 mins by electrocardiogram (reference value: -16.36 +/- 11.14); type: toxicity, organism-based; details: in vivo
[7] = system: Mus musculus; assay: Cardiotoxicity in Kunming mouse assessed as change in heart rate at 20 mg/kg, ip measured after 4 mins by electrocardiogram (reference value: -13.79 +/- 13.4); type: toxicity, organism-based; details: in vivo
[8] = system: Mus musculus; assay: Cardiotoxicity in Kunming mouse assessed as change in heart rate at 20 mg/kg, ip measured after 6 mins by electrocardiogram (reference value: -19.47 +/- 22.55); type: toxicity, organism-based; details: in vivo, 0.1 h
[9] = system: Mus musculus; assay: Cardiotoxicity in Kunming mouse assessed as change in heart rate at 20 mg/kg, ip measured after 7 mins by electrocardiogram (reference value: -25.9 +/- 22.08); type: toxicity, organism-based; details: in vivo
[10] = system: Mus musculus; assay: Cardiotoxicity in Kunming mouse assessed as change in heart rate at 20 mg/kg, ip measured after 8 mins by electrocardiogram (reference value: -27.98 +/- 16.02); type: toxicity, organism-based; details: in vivo
[11] = system: Mus musculus; assay: Cardiotoxicity in Kunming mouse assessed as change in heart rate at 20 mg/kg, ip measured after 9 mins by electrocardiogram (reference value: -31.96 +/- 17.01); type: toxicity, organism-based; details: in vivo, 0.15 h
[12] = system: Mus musculus; assay: Cardiotoxicity in Kunming mouse assessed as change in heart rate at 20 mg/kg, ip measured after 10 mins by electrocardiogram (reference value: -34.85 +/- 19.78); type: toxicity, organism-based; details: in vivo
[13] = system: Mus musculus; assay: Cardiotoxicity in Kunming mouse assessed as change in heart rate at 20 mg/kg, ip measured after 11 mins by electrocardiogram (reference value: -35.4 +/- 11.4); type: toxicity, organism-based; details: in vivo
[14] = system: Mus musculus; assay: Cardiotoxicity in Kunming mouse assessed as change in heart rate at 20 mg/kg, ip measured after 12 mins by electrocardiogram (reference value: -40.39 +/- 20.17); type: toxicity, organism-based; details: in vivo, 0.2 h
[15] = system: Mus musculus; assay: Cardiotoxicity in Kunming mouse assessed as change in heart rate at 20 mg/kg, ip measured after 13 mins by electrocardiogram (reference value: -37.85 +/- 14.54); type: toxicity, organism-based; details: in vivo
[16] = system: Mus musculus; assay: Cardiotoxicity in Kunming mouse assessed as change in heart rate at 20 mg/kg, ip measured after 15 mins by electrocardiogram (reference value: -35.14 +/- 24.5); type: toxicity, organism-based; details: in vivo, 0.25 h
[17] = system: Mus musculus; assay: Cardiotoxicity in Kunming mouse assessed as change in heart rate at 20 mg/kg, ip measured after 17 mins by electrocardiogram (reference value: -38.32 +/- 10.76); type: toxicity, organism-based; details: in vivo
[18] = system: Mus musculus; assay: Cardiotoxicity in Kunming mouse assessed as change in heart rate at 20 mg/kg, ip measured after 19 mins by electrocardiogram (reference value: -38.67 +/- 13.91); type: toxicity, organism-based; details: in vivo
[19] = system: Mus musculus; assay: Cardiotoxicity in Kunming mouse assessed as change in heart rate at 20 mg/kg, ip measured after 20 mins by electrocardiogram (reference value: -40.16 +/- 13.12); type: toxicity, organism-based; details: in vivo
[20] = system: Mus musculus; assay: Cardiotoxicity in Kunming mouse assessed as change in heart rate at 20 mg/kg, ip measured after 22 mins by electrocardiogram (reference value: -41.94 +/- 12.51); type: toxicity, organism-based; details: in vivo
[21] = system: Mus musculus; assay: Cardiotoxicity in Kunming mouse assessed as change in heart rate at 20 mg/kg, ip measured after 23 mins by electrocardiogram (reference value: -44.9 +/- 14.57); type: toxicity, organism-based; details: in vivo
[22] = system: Mus musculus; assay: Cardiotoxicity in Kunming mouse assessed as change in heart rate at 20 mg/kg, ip measured after 25 mins by electrocardiogram (reference value: -43.17 +/- 15.26); type: toxicity, organism-based; details: in vivo
[23] = system: Mus musculus; assay: Cardiotoxicity in Kunming mouse assessed as change in heart rate at 20 mg/kg, ip measured after 28 mins by electrocardiogram (reference value: -49.06 +/- 20.71); type: toxicity, organism-based; details: in vivo
[24] = system: Mus musculus; assay: Cardiotoxicity in Kunming mouse assessed as change in heart rate at 20 mg/kg, ip measured after 29 mins by electrocardiogram (reference value: -47.2 +/- 24.77); type: toxicity, organism-based; details: in vivo
[25] = system: Mus musculus; assay: Cardiotoxicity in Kunming mouse assessed as change in heart rate at 20 mg/kg, ip measured after 30 mins by electrocardiogram (reference value: -43.78 +/- 22.71); type: toxicity, organism-based; details: in vivo, 0.5 h
[26] = system: Mus musculus; assay: Cardiotoxicity in Kunming mouse assessed as change in heart rate at 20 mg/kg, ip measured after 31 mins by electrocardiogram (reference value: -42.8 +/- 29.79); type: toxicity, organism-based; details: in vivo
[27] = system: Mus musculus; assay: Cardiotoxicity in Kunming mouse assessed as change in heart rate at 20 mg/kg, ip measured after 34 mins by electrocardiogram (reference value: -35 +/- 23.88); type: toxicity, organism-based; details: in vivo
[28] = system: Mus musculus; assay: Cardiotoxicity in Kunming mouse assessed as change in heart rate at 20 mg/kg, ip measured after 35 mins by electrocardiogram (reference value: -31.81 +/- 27.31); type: toxicity, organism-based; details: in vivo
[29] = system: Mus musculus; assay: Cardiotoxicity in Kunming mouse assessed as change in heart rate at 20 mg/kg, ip measured after 36 mins by electrocardiogram (reference value: -32.32 +/- 25.52); type: toxicity, organism-based; details: in vivo, 0.6 h

Sequence of Acetylcholinesterase (Electrophorus electricus, UniProt O42275) (O42275 whole entry): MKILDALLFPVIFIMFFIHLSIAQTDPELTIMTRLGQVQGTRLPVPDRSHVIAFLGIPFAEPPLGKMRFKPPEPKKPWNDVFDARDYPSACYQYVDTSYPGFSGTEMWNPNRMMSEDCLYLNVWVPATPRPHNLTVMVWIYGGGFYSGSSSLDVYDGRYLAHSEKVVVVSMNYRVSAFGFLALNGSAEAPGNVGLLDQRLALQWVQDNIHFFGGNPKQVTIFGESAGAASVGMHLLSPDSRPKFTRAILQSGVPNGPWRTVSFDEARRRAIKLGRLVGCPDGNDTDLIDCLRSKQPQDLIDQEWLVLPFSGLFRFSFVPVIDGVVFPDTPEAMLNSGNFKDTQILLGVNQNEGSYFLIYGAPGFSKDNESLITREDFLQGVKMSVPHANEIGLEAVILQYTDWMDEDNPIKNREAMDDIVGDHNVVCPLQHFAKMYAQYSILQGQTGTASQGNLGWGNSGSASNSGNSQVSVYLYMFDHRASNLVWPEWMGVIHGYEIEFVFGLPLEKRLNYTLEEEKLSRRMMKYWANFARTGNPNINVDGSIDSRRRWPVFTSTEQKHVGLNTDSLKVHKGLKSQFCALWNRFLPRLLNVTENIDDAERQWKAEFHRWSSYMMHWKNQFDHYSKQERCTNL

| Compound | IC50 [1] [µM] | IC50 [2] [µM] | Ki [3] [×10⁵ /M/min] | Ki [4] [×10⁵ /M/min] | Activity [5] [bpm] | Activity [6] [bpm] | Activity [7] [bpm] | Activity [8] [bpm] | Activity [9] [bpm] | Activity [10] [bpm] | Activity [11] [bpm] | Activity [12] [bpm] | Activity [13] [bpm] | Activity [14] [bpm] | Activity [15] [bpm] | Activity [16] [bpm] | Activity [17] [bpm] | Activity [18] [bpm] | Activity [19] [bpm] | Activity [20] [bpm] | further results |
| --- | --- | --- | --- | --- | --- | --- | --- | --- | --- | --- | --- | --- | --- | --- | --- | --- | --- | --- | --- | --- | --- |
| CN(C)C(=O)Oc1cc(OC(=O)N(C)C)cc(C(O)CNC(C)(C)C)c1 (configuration not stated) [BAMBUTEROL] | > 100 | > 10 | 1.44 | 77.7 | -2.81 | -2.66 | 3.77 | 16.63 | 16.59 | 9.76 | 0.55 | -0.24 | 5.19 | 15.49 | 15.31 | 53.3 | 45.59 | 38.36 | 34.4 | 48.65 | Activity [21]: 48.77 bpm; Activity [22]: 30.43 bpm; Activity [23]: -15.03 bpm; Activity [24]: -23.87 bpm; Activity [25]: -20.41 bpm; Activity [26]: -13.49 bpm; Activity [27]: -6.04 bpm; Activity [28]: -2.92 bpm; Activity [29]: -26.54 bpm |
| CCN(C)C(=O)Oc1cc(OC(=O)N(C)CC)cc(C(O)CNC(C)(C)CC)c1.Cl (configuration not stated) | > 100 | > 10 | 1.49 | 73.3 | -0.1 | -1.28 | 2.55 | -1.48 | -3.03 | -4.23 | -5.8 | -6.25 | -8.17 | -4.45 | -3.93 | -2.32 | 4.98 | 2.88 | 0.13 | 0.05 | Activity [21]: 0.52 bpm; Activity [22]: -0.22 bpm; Activity [23]: -7.52 bpm; Activity [24]: -5.1 bpm; Activity [25]: -1.5 bpm; Activity [26]: 1.28 bpm; Activity [27]: -5.5 bpm; Activity [28]: -11.4 bpm; Activity [29]: -25.47 bpm |
| CCC(C)(C)NCC(O)c1cc(OC(=O)N(C)C)cc(OC(=O)N(C)C)c1.Cl (configuration not stated) | > 100 | > 10 | 1.42 | 60 | -18.58 | -21.23 | -26.67 | -31.29 | -33.53 | -32.94 | -34.87 | -40.41 | -42.6 | -46.97 | -43.71 | -49.12 | -40.25 | -41.43 | -40.62 | -41.75 | Activity [21]: -41.98 bpm; Activity [22]: -44.42 bpm; Activity [23]: -37.58 bpm; Activity [24]: -37.74 bpm; Activity [25]: -36.5 bpm; Activity [26]: -37.65 bpm; Activity [27]: -37.47 bpm; Activity [28]: -37.47 bpm; Activity [29]: -36.32 bpm |
